Experimental data gathered from unrelated publications.
Each line is one published result; the experiments were not run side by side.
Target: Cytochrome P450 2D6 (CYP2D6, Homo sapiens, UniProt P10635)
Read-out: enzyme activity
Mode: inhibitor

Structure (SMILES) | method | host | matrix | time | pH | endpoint | value
O=c1c(O)c(-c2ccc(O)c(O)c2)oc2cc(O)cc(O)c12 | fluorescence |  |  |  | pH 7.4 | IC50 | 650 nM
C[C@H]1CN(c2n[nH]c3nc(N[C@H]4CC[C@H](NS(=O)(=O)CCC(F)(F)F)CC4)ncc23)CCO1 |  |  |  |  |  | IC50 | > 100000 nM
Nc1nc(N)c2nc(CNc3cccc4ccccc34)cnc2n1 | luciferase |  |  |  |  | IC50 | 832 nM
COc1ccc2c(Cc3ccccc3F)c3[n+](cc2c1OC)CCc1cc2c(cc1-3)OCO2 |  |  |  |  |  | IC50 | 200 nM
NS(=O)(=O)NCCNc1nonc1C(=NO)Nc1ccc(F)c(Br)c1 | fluorescence |  |  |  |  | IC50 | > 10000 nM
COc1ccc2cc3[n+](cc2c1OC)CCc1cc2c(cc1-3)OCO2 |  |  |  |  |  | IC50 | 600 nM
Cc1cc(C)c2c(c1)[C@@H](N(Cc1cc(C(F)(F)F)cc(C(F)(F)F)c1)c1nnn(C)n1)CCCN2C[C@H]1CC[C@H](C(=O)O)CC1 |  | human | liver microsomes |  | pH 7.4 | Ki | 2100 nM
Nc1nc(N)c2nc(CNc3ccc(C(=O)NCCc4ccccc4)cc3)cnc2n1 | luciferase |  |  |  |  | IC50 | 10500 nM
Cc1coc([C@H]2C[C@H]3[C@@H](C)SC(N)=N[C@@]3(c3ccc(F)cc3F)CO2)n1 |  | human | liver microsomes |  | pH 7.4 | IC50 | > 30000 nM
Cc1cc2c(F)c(Oc3ncnn4cc(OC[C@@H](C)O)c(C)c34)ccc2[nH]1 | fluorescence |  |  | 15 min |  | IC50 | 34700 nM
Cc1cc([C@H]2C[C@H]3[C@@H](CF)SC(N)=N[C@@]3(c3ccc(F)cc3F)CO2)on1 |  | human | liver microsomes |  | pH 7.4 | IC50 | > 30000 nM
Cc1ccc2nc(-c3ccccc3)c(CNc3ccc(F)cc3)n2c1 |  |  |  |  |  | IC50 | 2300 nM
